The values below come from ChEMBL document CHEMBL4622866, “Synthesis, biochemical evaluation, and molecular modeling of organophosphate-coumarin hybrids as potent and selective butyrylcholinesterase inhibitors” (Bioorg Med Chem Lett, 2020).

The target in one data set is Cholinesterase (Equus caballus, UniProt P81908). The experiment in a line: Inhibition of equine BChE using butyrylthiocholine as substrate measured after 15 sec by Ellman's method. Put shortly:
(§1)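 Ellman assay scaled to 120 μL reactions, with no enzyme–inhibitor pre-incubation. Activity read after 15 s of enzyme exposure. Inhibitor stocks were made in methanol and diluted into buffer; some values were determined in 2% DMSO. IC50 values are reported as mean with standard deviation.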

The target of data set [1] is Cholinesterase (Equus caballus) (UniProt P81908). Briefly: Inhibition of equine BChE at 34 uM using butyrylthiocholine as substrate measured after 15 sec by Ellman's method relative to control. Put shortly: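 Single-concentration Ellman screen (120 μL scale) at 34 μM inhibitor with 2% MeOH (v/v) vehicle. Activity read after 15 s of enzyme exposure, in triplicate, reported as mean. Expressed relative to a vehicle-only control reaction.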
(In Ellman's method for cholinesterases, released thiocholine reacts with DTNB.)

Data set [2] addresses T1, Acetylcholinesterase (Electrophorus electricus, UniProt O42275). The experiment in a line: Inhibition of electric eel AChE using acetylthiocholine as substrate measured after 15 sec by Ellman's method. Put shortly: as §1
A short description of data set [3]: Selectivity index, ratio of IC50 for electric eel AChE using acetylthiocholine as substrate measured after 15 sec by Ellman's method to IC50 for equine BChE using butyrylthiocholine as substrate measured after 15 sec by Ellman's method.
Data set [4] has as its target Cholinesterase (Equus caballus) (UniProt P81908). The experiment in a line: Time dependent inhibition of equine BChE.
In data set [5] the target is T1, Acetylcholinesterase. The experiment in a line: Time dependent inhibition of electric eel AChE.
Data set [6] has as its target Cholinesterase (Equus caballus) (UniProt P81908). The experiment in a line: Binding affinity to equine BChE assessed as observed rate constant.

pIC50: −log10 of the molar value. Activity calls are given as the source filed them. The rule behind the calls is not given here. Some results are limits rather than exact numbers.

Sequence of Cholinesterase (Equus caballus) (P81908 whole entry): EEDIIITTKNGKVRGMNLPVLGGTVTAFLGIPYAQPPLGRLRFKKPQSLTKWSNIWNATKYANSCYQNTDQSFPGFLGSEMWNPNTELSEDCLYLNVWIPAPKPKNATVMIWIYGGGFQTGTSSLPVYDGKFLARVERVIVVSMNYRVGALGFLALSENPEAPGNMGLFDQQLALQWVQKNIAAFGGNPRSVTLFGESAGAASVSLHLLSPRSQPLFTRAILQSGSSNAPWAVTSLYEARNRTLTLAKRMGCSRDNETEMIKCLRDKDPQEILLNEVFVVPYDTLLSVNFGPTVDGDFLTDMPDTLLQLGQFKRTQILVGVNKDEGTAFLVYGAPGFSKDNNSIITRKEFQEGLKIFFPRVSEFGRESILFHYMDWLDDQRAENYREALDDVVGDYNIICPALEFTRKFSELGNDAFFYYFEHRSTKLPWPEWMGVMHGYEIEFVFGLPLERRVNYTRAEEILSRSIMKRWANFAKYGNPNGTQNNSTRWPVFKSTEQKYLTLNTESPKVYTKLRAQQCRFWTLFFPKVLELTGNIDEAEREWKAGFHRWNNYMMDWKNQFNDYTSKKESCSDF
Sequence of Cholinesterase (P81908 whole entry): as above
T1 sequence (O42275 whole entry): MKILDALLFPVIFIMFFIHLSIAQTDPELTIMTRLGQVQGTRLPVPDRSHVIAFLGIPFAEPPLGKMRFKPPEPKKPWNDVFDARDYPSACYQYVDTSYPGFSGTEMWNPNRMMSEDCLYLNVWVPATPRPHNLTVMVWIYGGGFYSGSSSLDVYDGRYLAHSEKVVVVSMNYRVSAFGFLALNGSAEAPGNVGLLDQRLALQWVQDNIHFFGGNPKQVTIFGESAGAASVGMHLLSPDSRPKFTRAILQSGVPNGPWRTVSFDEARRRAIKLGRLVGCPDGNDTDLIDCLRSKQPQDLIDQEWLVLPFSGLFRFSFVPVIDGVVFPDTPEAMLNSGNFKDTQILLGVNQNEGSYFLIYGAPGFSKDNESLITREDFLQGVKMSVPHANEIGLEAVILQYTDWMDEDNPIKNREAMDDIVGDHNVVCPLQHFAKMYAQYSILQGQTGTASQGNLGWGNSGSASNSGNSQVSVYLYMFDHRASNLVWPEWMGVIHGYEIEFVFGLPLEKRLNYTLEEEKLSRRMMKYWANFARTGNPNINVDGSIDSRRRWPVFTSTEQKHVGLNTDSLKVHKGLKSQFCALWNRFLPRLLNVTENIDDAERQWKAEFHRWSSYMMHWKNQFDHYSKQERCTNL

On Cholinesterase, `CCOP(=O)(OCC)Oc1cccc2ccccc12` gave a pIC50 of 4.27.

On to `CC(=O)CC(c1ccccc1)c1c(O)c2ccccc2oc1=O` (stereo unspecified), for which the inhibition in data set [1] came to 10%.

As to `CCOP(=O)(OCC)Oc1ccc(Cc2cc3ccccc3oc2=O)cc1`, the pIC50 against Cholinesterase and at Acetylcholinesterase [2] was 4.52 each time. The Ratio IC50 in data set [3] was found to be 3. The inhibition result in data set [4] was “Active”.

`CCS(=O)(=O)Oc1cccc2ccccc12` showed a pIC50 against Cholinesterase of 4.15.

Consider `CCOP(=O)(OCC)Oc1cccc2oc(=O)c(Cc3ccccc3)cc12`, for which the pIC50 against Cholinesterase was 6.44.

For the compound `CCOP(=S)(OCC)Oc1ccc(Cc2cc3ccccc3oc2=O)cc1`, at Cholinesterase, the pIC50 was 4.28.

`O=c1oc2cccc(O)c2cc1Cc1ccccc1` had a pIC50 against Cholinesterase of less than 3.15.

Take `O=c1oc2cccc(O)c2cc1Cc1ccc(O)cc1`: the pIC50 against Cholinesterase is 4.49.

Regarding `O=c1oc2ccccc2cc1Cc1ccc(O)cc1`, the pIC50 on Cholinesterase was 4.29.

`CCCCOP(=O)(OCCCC)Oc1c(C(CC(C)=O)c2ccccc2)c(=O)oc2ccccc12` (racemic): at Cholinesterase, the pIC50 is 5.82. Besides, in data set [4], the TDI entry was “Active”. Also, on Acetylcholinesterase [5], the TDI entry is on record as “Not Active”.

At Cholinesterase, `CCOP(=S)(OCC)Oc1c(C(CC(C)=O)c2ccccc2)c(=O)oc2ccccc12` (racemic) gave a pIC50 of less than 4.00. In addition, the K in data set [6] turned out to be 8400 M⁻¹ s⁻¹.

On Cholinesterase, `CCOP(=O)(OCC)Oc1c(C(CC(C)=O)c2ccccc2)c(=O)oc2ccccc12` (racemic) showed a pIC50 of 4.95. The TDI entry in data set [4] is “Active”. Moreover, on Acetylcholinesterase [5], the TDI result was “Not Active”. Further, the K in data set [6] worked out at 142000 M⁻¹ s⁻¹.

In general, pIC50 refers to the IC50 on a negative log10 scale, so that one unit is a factor of ten. A high value points to a low IC50. One may read the inhibition as the share of the control response that was lost under treatment.
